In ChEMBL document CHEMBL5705906 (Nat Commun, 2017):
Calls of active or inactive are those of the source. The calls are words filed in the database; no cut-off is given here.

How the values were obtained:
PC-9 [1] = assay: Inhibition of EGFR T790M/del19 mutant in human PC-9 cells assessed as reduction in S6 phosphorylation at 10 to 1000 nM by Western blotting analysis; type: cell-based; settings: dose 10-1000 nM
BaF3 [2] = assay: Inhibition of EGFR-C797S/T790M/del19 mutant in mouse BaF3 cells assessed as reduction in ERK phosphorylation at 10 to 1000 nM by Western blotting analysis; type: cell-based; settings: dose 10-1000 nM
PC-9 [3] = assay: Inhibition of EGFR T790M/del19 mutant in human PC-9 cells assessed as reduction in ERK phosphorylation at 10 to 1000 nM by Western blotting analysis; type: cell-based; settings: dose 10-1000 nM
BaF3 [4] = assay: Inhibition of EGFR-C797S/T790M/del19 mutant in mouse BaF3 cells assessed as reduction in Akt protein level at 10 to 1000 nM by Western blotting analysis; type: cell-based; settings: dose 10-1000 nM
BaF3 [5] = assay: Inhibition of EGFR-C797S/T790M/del19 mutant in mouse BaF3 cells assessed as reduction in Akt phosphorylation at 10 to 1000 nM by Western blotting analysis; type: cell-based; settings: dose 10-1000 nM
BaF3 [6] = assay: Inhibition of EGFR-C797S/T790M/del19 mutant in mouse BaF3 cells assessed as reduction in S6 phosphorylation at 10 to 1000 nM by Western blotting analysis; type: cell-based; settings: dose 10-1000 nM
BaF3 [7] = assay: Inhibition of EGFR-C797S/T790M/del19 mutant in mouse BaF3 cells assessed as reduction in EGFR phosphorylation at 10 to 1000 nM by Western blotting analysis; type: cell-based; settings: dose 10-1000 nM
BaF3 [8] = assay: Inhibition of EGFR-C797S/T790M/del19 mutant in mouse BaF3 cells assessed as reduction in S6 protein level at 10 to 1000 nM by Western blotting analysis; type: cell-based; settings: dose 10-1000 nM
PC-9 [9] = assay: Inhibition of EGFR T790M/del19 mutant in human PC-9 cells assessed as reduction in EGFR phosphorylation at 10 to 1000 nM by Western blotting analysis; type: cell-based; settings: dose 10-1000 nM
NCI-H460 = assay: Anticancer activity against KRAS-mutated human NCI-H460 cells assessed as reduction in cell viability at 1 to 10000 nM incubated for 72 hrs by CellTiter-Glo assay; type: functional, cell-based; settings: dose 1-10000 nM
BaF3 [10] = assay: Inhibition of EGFR-C797S/T790M/del19 mutant in mouse BaF3 cells assessed as reduction in ERK protein level at 10 to 1000 nM by Western blotting analysis; type: cell-based; settings: dose 10-1000 nM
PC-9 [11] = assay: Inhibition of EGFR T790M/del19 mutant in human PC-9 cells assessed as reduction in Akt phosphorylation at 10 to 1000 nM by Western blotting analysis; type: cell-based; settings: dose 10-1000 nM
A549 = assay: Anticancer activity against KRAS-mutated human A549 cells assessed as reduction in cell viability at 1 to 10000 nM incubated for 72 hrs by CellTiter-Glo assay; type: functional, cell-based; settings: dose 1-10000 nM
BaF3 [12] = assay: Inhibition of EGFR-C797S/T790M/L858R mutant in mouse BaF3 cells assessed as inhibition of EGFR phosphorylation at 10 to 1000 nM incubated for 6 hrs by Western blotting analysis; type: cell-based; settings: dose 10-1000 nM
Summary of the method: (§1)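 Ba/F3 cells expressing EGFR-L858R-series mutants treated with inhibitors for 6 h. SDS lysates quantified by BCA, run on SDS-PAGE and blotted to PVDF. Probed for phospho-EGFR (Tyr1068), total EGFR and downstream phospho-proteins.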

BaF3 [13] = assay: Inhibition of EGFR-C797S/T790M/L858R mutant expressed in mouse BaF3 cells assessed as inhibition of Akt phosphorylation at 10 to 1000 nM incubated for 6 hrs by Western blotting analysis; type: cell-based; settings: dose 10-1000 nM; summary of the method: as §1
BaF3 [14] = assay: Inhibition of EGFR-C797S/T790M/L858R mutant in mouse BaF3 cells assessed as inhibition of S6 phosphorylation at 10 to 1000 nM incubated for 6 hrs by Western blotting analysis; type: cell-based; settings: dose 10-1000 nM; summary of the method: as §1
BaF3 [15] = assay: Inhibition of EGFR-C797S/T790M/L858R mutant expressed in mouse BaF3 cells assessed as inhibition of ERK phosphorylation at 10 to 1000 nM incubated for 6 hrs by Western blotting analysis; type: cell-based; settings: dose 10-1000 nM; summary of the method: as §1
[16] = system: Epidermal growth factor receptor (Homo sapiens), P00533 [UNDEFINED MUTATION]; settings: PC-9, dose 10-1000 nM
Epidermal growth factor receptor (Homo sapiens), P00533 [UNDEFINED MUTATION], sequence (P00533 whole entry, looked up, stated change not applied): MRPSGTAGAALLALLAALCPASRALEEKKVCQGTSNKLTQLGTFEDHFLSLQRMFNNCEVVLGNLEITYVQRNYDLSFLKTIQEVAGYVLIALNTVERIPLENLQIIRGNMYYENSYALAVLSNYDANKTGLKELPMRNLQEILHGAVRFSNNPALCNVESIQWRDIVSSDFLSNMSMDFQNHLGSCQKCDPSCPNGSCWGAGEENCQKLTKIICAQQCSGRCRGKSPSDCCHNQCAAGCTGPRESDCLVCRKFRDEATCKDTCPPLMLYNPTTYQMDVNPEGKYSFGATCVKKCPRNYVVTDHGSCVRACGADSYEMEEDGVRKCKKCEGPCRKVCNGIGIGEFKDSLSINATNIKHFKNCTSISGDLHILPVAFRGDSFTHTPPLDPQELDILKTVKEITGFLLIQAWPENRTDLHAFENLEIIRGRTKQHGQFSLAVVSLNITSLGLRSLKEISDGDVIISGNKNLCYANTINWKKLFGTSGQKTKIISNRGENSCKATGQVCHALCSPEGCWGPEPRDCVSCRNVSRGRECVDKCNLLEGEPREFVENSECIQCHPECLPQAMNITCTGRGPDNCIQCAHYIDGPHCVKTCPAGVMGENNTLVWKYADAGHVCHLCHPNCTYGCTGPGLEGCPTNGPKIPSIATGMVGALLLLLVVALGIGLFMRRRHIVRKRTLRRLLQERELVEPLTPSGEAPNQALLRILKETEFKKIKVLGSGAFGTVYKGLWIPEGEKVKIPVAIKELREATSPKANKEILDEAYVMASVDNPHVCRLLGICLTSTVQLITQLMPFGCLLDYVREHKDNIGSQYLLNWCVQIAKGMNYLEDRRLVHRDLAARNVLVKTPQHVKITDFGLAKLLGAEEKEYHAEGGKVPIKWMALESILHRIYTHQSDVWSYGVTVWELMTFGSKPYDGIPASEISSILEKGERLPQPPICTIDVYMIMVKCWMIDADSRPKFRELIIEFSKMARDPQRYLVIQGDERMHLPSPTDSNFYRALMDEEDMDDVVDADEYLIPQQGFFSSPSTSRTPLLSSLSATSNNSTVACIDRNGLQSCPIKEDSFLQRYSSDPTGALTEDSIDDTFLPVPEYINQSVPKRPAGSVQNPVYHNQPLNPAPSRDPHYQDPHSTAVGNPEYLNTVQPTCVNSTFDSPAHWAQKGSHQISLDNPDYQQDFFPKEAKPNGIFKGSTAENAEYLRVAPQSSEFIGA

[17] = system: Epidermal growth factor receptor (Homo sapiens), P00533 [UNDEFINED MUTATION]; settings: PC-9, dose 10-1000 nM; remark: listed apart in the source
[18] = system: Epidermal growth factor receptor (Homo sapiens), P00533 [UNDEFINED MUTATION]; settings: PC-9, dose 10-1000 nM; remark: listed apart in the source
[19] = system: Epidermal growth factor receptor (Homo sapiens), P00533 [UNDEFINED MUTATION]; settings: PC-9, dose 10-1000 nM; remark: listed apart in the source
BaF3 [20] = assay: Inhibition of EGFR-del19 mutant in mouse BaF3 cells assessed as inhibition of ERK phosphorylation at 10 to 1000 nM incubated for 6 hrs by Western blotting analysis; type: cell-based; settings: dose 10-1000 nM
Summary of the method: (§2)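 Ba/F3 cells carrying the stated EGFR mutant were made IL-3-independent after 1 week of 7 µM blasticidin selection. They were grown in low-glucose DMEM with 10% FBS and exposed to inhibitor for 6 h. Cells were washed in cold PBS, lysed in SDS buffer (100 mM Tris, 1% SDS, 10% glycerol) and boiled 5 min. Protein was measured by BCA, run on SDS-PAGE, transferred to PVDF, blocked in 5% BSA or milk/TBS-T, and immunoblotted.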

[21] = system: Epidermal growth factor receptor (Homo sapiens), P00533 [UNDEFINED MUTATION]; settings: MGH121, dose 10-1000 nM
BaF3 [22] = assay: Inhibition of EGFR-C797S/T790M/del19 mutant in mouse BaF3 cells assessed as reduction in EGFR phosphorylation incubated for 6 hrs by Western blotting analysis; type: cell-based
BaF3 [23] = assay: Inhibition of EGFR-C797S/T790M/del19 mutant in mouse BaF3 cells assessed as reduction in Akt phosphorylation incubated for 6 hrs by Western blotting analysis; type: cell-based
BaF3 [24] = type: cell-based; settings: Mus musculus, dose 10-1000 nM, time 6.0 hrs
[25] = system: Epidermal growth factor receptor (Homo sapiens), P00533 [UNDEFINED MUTATION]; settings: MGH121, dose 10-1000 nM; remark: listed apart in the source
BaF3 [26] = assay: Inhibition of EGFR-T790M/del19 mutant in mouse BaF3 cells assessed as inhibition of Akt phosphorylation at 10 to 1000 nM incubated for 6 hrs by Western blotting analysis; type: cell-based; settings: dose 10-1000 nM; summary of the method: as §2
[27] = system: Epidermal growth factor receptor (Homo sapiens), P00533 [UNDEFINED MUTATION]; settings: PC-9, dose 10-1000 nM; remark: listed apart in the source
[28] = system: Epidermal growth factor receptor (Homo sapiens), P00533 [UNDEFINED MUTATION]; settings: PC-9, dose 10-1000 nM; remark: listed apart in the source
BaF3 [29] = assay: Inhibition of EGFR-T790M/del19 mutant in mouse BaF3 cells assessed as inhibition of ERK phosphorylation at 10 to 1000 nM incubated for 6 hrs by Western blotting analysis; type: cell-based; settings: dose 10-1000 nM; summary of the method: as §2
BaF3 [30] = assay: Inhibition of EGFR-C797S/T790M/del19 mutant in mouse BaF3 cells assessed as reduction in ERK phosphorylation incubated for 6 hrs by Western blotting analysis; type: cell-based
[31] = system: Epidermal growth factor receptor (Homo sapiens), P00533 [UNDEFINED MUTATION]; settings: PC-9, dose 10-1000 nM; remark: listed apart in the source
[32] = Cytotoxicity against mouse Ba/F3 EGFR-Del19/T790M/C797S cells assessed as inhibition of cell viability by measuring fold change at 30 nM incubated for 72 hrs in presence of cetuximab by CellTiter-Glo assay relative to AP26113-analog alone; type: functional
BaF3 [33] = assay: Inhibition of EGFR-T790M/del19 mutant in mouse BaF3 cells assessed as inhibition of EGFR phosphorylation at 10 to 1000 nM incubated for 6 hrs by Western blotting analysis; type: cell-based; settings: dose 10-1000 nM; summary of the method: as §2
BaF3 [34] = assay: Inhibition of EGFR-C797S/T790M/del19 mutant in mouse BaF3 cells assessed as reduction in S6 phosphorylation incubated for 6 hrs by Western blotting analysis; type: cell-based; summary of the method: as §2
[35] = system: Epidermal growth factor receptor (Homo sapiens), P00533 [UNDEFINED MUTATION]; settings: MGH121, dose 10-1000 nM; remark: listed apart in the source
BaF3 [36] = type: cell-based; settings: Mus musculus, dose 10-1000 nM, time 6.0 hrs; remark: listed apart in the source
[37] = Cytotoxicity against mouse Ba/F3 EGFR-Del19/T790M/C797S cells assessed as inhibition of cell viability incubated for 72 hrs by CellTiter-Glo assay; type: functional, cell-based
BaF3 [38] = assay: Inhibition of EGFR-T790M/del19 mutant in mouse BaF3 cells assessed as inhibition of S6 phosphorylation at 10 to 1000 nM incubated for 6 hrs by Western blotting analysis; type: cell-based; settings: dose 10-1000 nM; summary of the method: as §2
[39] = system: Epidermal growth factor receptor (Homo sapiens), P00533 [UNDEFINED MUTATION]; settings: MGH121, dose 10-1000 nM; remark: listed apart in the source
BaF3 [40] = type: cell-based; settings: Mus musculus, dose 10-1000 nM, time 6.0 hrs; remark: listed apart in the source
[41] = system: Epidermal growth factor receptor (Homo sapiens), P00533 [UNDEFINED MUTATION]; settings: PC-9, dose 10-1000 nM; remark: listed apart in the source
BaF3 [42] = type: cell-based; settings: Mus musculus, dose 10-1000 nM, time 6.0 hrs; remark: listed apart in the source
BaF3 [43] = assay: Inhibition of EGFR-del19 mutant in mouse BaF3 cells assessed as inhibition of Akt phosphorylation at 10 to 1000 nM incubated for 6 hrs by Western blotting analysis; type: cell-based; settings: dose 10-1000 nM; summary of the method: as §2
BaF3 [44] = assay: Inhibition of EGFR-del19 mutant in mouse BaF3 cells assessed as inhibition of S6 phosphorylation at 10 to 1000 nM incubated for 6 hrs by Western blotting analysis; type: cell-based; settings: dose 10-1000 nM; summary of the method: as §2

CN(C)C/C=C/C(=O)Nc1cc2c(Nc3ccc(F)c(Cl)c3)ncnc2cc1O[C@H]1CCOC1 [AFATINIB]
inhibition (PC-9 [1]): Active | inhibition (BaF3 [2]): inactive | inhibition (PC-9 [3]): Active | inhibition (BaF3 [4]): inactive | inhibition (BaF3 [5]): inactive | inhibition (BaF3 [6]): inactive | inhibition (BaF3 [7]): inactive | inhibition (BaF3 [8]): inactive | inhibition (PC-9 [9]): Active | Activity (NCI-H460): Active | inhibition (BaF3 [10]): inactive | inhibition (PC-9 [11]): Active | Activity (A549): Active

COc1cc(N2CCC(N3CCN(C)CC3)CC2)ccc1Nc1ncc(Cl)c(Nc2ccccc2S(=O)(=O)C(C)C)n1
inhibition (BaF3 [12]): inactive | inhibition (BaF3 [13]): inactive | inhibition (BaF3 [14]): inactive | inhibition (BaF3 [15]): inactive

COc1cc(N2CCC(N)CC2)ccc1Nc1ncc(Cl)c(-c2c[nH]c3ccccc23)n1
inhibition [16]: Active | inhibition [17]: Active | inhibition [18]: Active | inhibition [19]: Active

COc1cc(N2CCC(N(C)C)CC2)ccc1Nc1ncc(Cl)c(Nc2ccccc2P(C)(C)=O)n1
inhibition (BaF3 [12]): Active | inhibition (PC-9 [1]): Active | inhibition (BaF3 [20]): Active | inhibition [21]: Active | inhibition (BaF3 [22]): Active | inhibition (BaF3 [13]): Active | inhibition (BaF3 [23]): Active | inhibition (BaF3 [24]): Active | inhibition [25]: Active | inhibition (PC-9 [3]): Active | inhibition (BaF3 [26]): Active | inhibition [27]: Active | inhibition [28]: Active | inhibition (BaF3 [29]): Active | inhibition (BaF3 [30]): Active | inhibition [31]: Active | fold change (FC) [32]: ~3 | inhibition (BaF3 [33]): Active | inhibition (BaF3 [14]): Active | inhibition (BaF3 [34]): Active | inhibition [35]: Active | inhibition (BaF3 [36]): Active | inhibition (PC-9 [9]): Active | IC50 [37]: 0.0591 µM | inhibition (BaF3 [38]): Active | inhibition (BaF3 [15]): Active | inhibition [39]: Active | inhibition (BaF3 [40]): Active | inhibition [41]: Active | inhibition (PC-9 [11]): Active | inhibition [16]: Active | inhibition (BaF3 [42]): Active | inhibition (BaF3 [43]): Active | inhibition [17]: Active | inhibition [18]: Active | inhibition (BaF3 [44]): Active | inhibition [19]: Active
